From ChEMBL document CHEMBL4257585, “Structure-Activity Relationships of Photoswitchable Diarylethene-Based β-Hairpin Peptides as Membranolytic Antimicrobial and Anticancer Agents” (J Med Chem, 2018)
≈ marks a conversion by molar mass, not a printed value. Non-standard residues stand in square brackets, D forms with d. Residues, ends and D or L forms follow the SMILES beside them. Orn = NCCC[C@H](N)C(=O)O

Key:
[1] = Hemolytic activity against human RBC assessed as hemolysis after 30 mins by colorimetric method; format: ADME, cell-based, Erythrocyte; settings: human red blood cells (erythrocytes)
Outline: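 Human erythrocytes washed twice in isotonic 172 mM Tris-HCl, pH 7.6; peptides dissolved in DMSO, diluted in buffer, two independent 10-step 2-fold series from 256 or 192 μg/mL. HC50 extrapolated as 50% hemolysis concentration.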

[2] = Therapeutic index, ratio of HC50 for human RBC to MIC for Bacillus subtilis DSM 347; format: toxicity; settings: human red blood cells versus Bacillus subtilis DSM 347
Outline: (§1)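 Ratio of HC50 (RBC) to HeLa IC50 or to MIC against B. subtilis or E. coli; values measured in mg/mL and recalculated to μM, 2-fold dilution without curve fitting, accuracy within a factor of 2.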

[3] = Therapeutic index, ratio of HC50 for human RBC to MIC for Escherichia coli DSM 1103; format: toxicity; settings: human red blood cells versus Escherichia coli DSM 1103; outline: as §1
[4] = test system: Escherichia coli; test: Antimicrobial activity against Escherichia coli DSM 1103 after 22 hrs by resazurin dye based spectrophotometry; format: functional; settings: DSM 1103, 22 h
Outline: (§2)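 2-fold broth microdilution in Mueller–Hinton medium; peptide stocks 1024 μg/mL in 50% ethanol. Exponential-phase cultures diluted to OD550 0.2, then 1:100 (B. subtilis) or 1:1000 (E. coli), giving 5 × 10^5 CFU/mL per well. Incubated 22 h, 37 °C, static; then resazurin (0.2 mg/mL solution) added for 2 h at 37 °C, read visually and spectrophotometrically. Tested in both photoforms.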

[5] = Selective ratio of HC50 for human RBC to IC50 for human HeLa cells; format: toxicity; settings: human red blood cells versus HeLa cells; outline: as §1
[6] = test system: Bacillus subtilis; test: Antimicrobial activity against Bacillus subtilis DSM 347 after 22 hrs by resazurin dye based spectrophotometry; format: functional; settings: DSM 347, 22 h; outline: as §2
[7] = test system: HeLa; test: Cytotoxicity against human HeLa cells assessed as reduction in cell viability after 24 hrs by MTT assay; format: functional, cell-based
Outline: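 HeLa cells seeded at about 5 × 10^4 cells/mL in DMEM with 10% FBS, 2 mM glutamine, gentamicin; 24 h adaptation (37 °C, 5% CO2), then 24 h peptide exposure. MTT 4 h, formazan in DMSO read at 570 nm. 2-fold series 256–0.5 (open) or 512–1 μg/mL (closed), four repetitions; IC50 extrapolated from killing curves. Closed form handled in dim light.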

SMILES | HC50 at 0.5 h [1] [µM] | selectivity ratio [2] | selectivity ratio [3] | MIC [4] [µM] | selectivity ratio [5] | MIC [6] [µM] | IC50 [7] [µM]
CC(C)[C@@H]1NC(=O)C2=CC3=C4CCCC4=C4C=C(S[C@]4(C)[C@@]3(C)S2)C(=O)[C@H]2CCCN2C(=O)[C@H]([C@H](O)C(C)C)NC(=O)[C@H](CCCN)NC(=O)[C@H](C(C)C)NC(=O)[C@@H]2CCCN2C(=O)[C@@H](Cc2ccccc2)NC(=O)[C@H](C(C)C)NC(=O)[C@H](CCCN)NC1=O | 200 | 8 | 1 | 200 (≈ 257 µg/mL) | 0.7 | 25 (≈ 32.1 µg/mL) | 300
CC(C)[C@@H]1NC(=O)[C@H](CCCN)NC(=O)[C@H]([C@H](O)C(C)C)NC(=O)C2=CC3=C4CCCC4=C4C=C(S[C@]4(C)[C@@]3(C)S2)C(=O)[C@H]2CCCN2C(=O)[C@H](C(C)C)NC(=O)[C@H](CCCN)NC(=O)[C@H](C(C)C)NC(=O)[C@H](CCCn2cc(COCc3cn(CCC[C@H]4C(=O)N[C@@H](C(C)C)C(=O)N[C@@H](CCCN)C(=O)N[C@@H](C(C)C)C(=O)N5CCC[C@@H]5C(=O)C5=CC6=C7CCCC7=C7C(=CS[C@]7(C)[C@@]6(C)S5)C(=O)N[C@@H]([C@H](O)C(C)C)C(=O)N[C@@H](CCCN)C(=O)N[C@@H](C(C)C)C(=O)N[C@H](Cc5ccccc5)C(=O)N4C)nn3)nn2)N(C)C(=O)[C@@H](Cc2ccccc2)NC1=O | 10 | 1.7 | 0.1 | 96 (≈ 266 µg/mL) | 0.2 | 6 (≈ 16.6 µg/mL) | 48
Cc1sc2cc1C1=C(CCC1)c1cc(sc1C)C(=O)[C@H]1CCCN1C(=O)[C@H](C(C)C)NC(=O)[C@H](CCCN)NC(=O)[C@H](C(C)C)NC(=O)[C@H](CCCn1cc(COCc3cn(CCC[C@H]4C(=O)N[C@@H](C(C)C)C(=O)N[C@@H](CCCN)C(=O)N[C@@H](C(C)C)C(=O)N5CCC[C@@H]5C(=O)c5cc(c(C)s5)C5=C(CCC5)c5cc(sc5C)C(=O)N[C@@H]([C@H](O)C(C)C)C(=O)N[C@@H](CCCN)C(=O)N[C@@H](C(C)C)C(=O)N[C@H](Cc5ccccc5)C(=O)N4C)nn3)nn1)N(C)C(=O)[C@@H](Cc1ccccc1)NC(=O)[C@H](C(C)C)NC(=O)[C@H](CCCN)NC(=O)[C@H]([C@H](O)C(C)C)NC2=O | 1 | 0.3 |  | 48 (≈ 133 µg/mL) |  | 3 (≈ 8.32 µg/mL) | 24
Cc1sc2cc1C1=C(CCC1)c1cc(sc1C)C(=O)[C@H]1CCCN1C(=O)[C@H](CC(C)C)NC(=O)[C@H](CCCCN)NC(=O)[C@H](C(C)C)NC(=O)[C@H](CCCCN)NC(=O)[C@H](CC(C)C)NC(=O)[C@@H]1CCCN1C(=O)[C@@H](Cc1ccccc1)NC(=O)[C@H](C(C)C)NC(=O)[C@H](CCCCN)NC(=O)[C@H](CC(C)C)NC(=O)[C@H](CCCCN)NC(=O)[C@H](C(C)C)NC2=O | < 1 | 0.1 |  | 36 (≈ 64 µg/mL) | 0.2 | 9 (≈ 16 µg/mL) | 5
Cc1sc2cc1C1=C(CCC1)c1cc(sc1C)C(=O)[C@H]1CCCN1C(=O)[C@H](C(C)C)NC(=O)[C@H](CCCN)NC(=O)[C@H](C(C)C)NC(=O)[C@@H]1CCCN1C(=O)[C@@H](Cc1ccccc1)NC(=O)[C@H](C(C)C)NC(=O)[C@H](CCCN)NC(=O)[C@H](CCCn1cc(COCc3cn(CCC[C@@H]4NC(=O)c5cc(c(C)s5)C5=C(CCC5)c5cc(sc5C)C(=O)[C@H]5CCCN5C(=O)[C@H](C(C)C)NC(=O)[C@H](CCCN)NC(=O)[C@H](C(C)C)NC(=O)[C@@H]5CCCN5C(=O)[C@@H](Cc5ccccc5)NC(=O)[C@H](C(C)C)NC(=O)[C@H](CCCN)NC4=O)nn3)nn1)NC2=O | 1 | 1 |  | 23 (≈ 61.7 µg/mL) |  | 1 (≈ 2.68 µg/mL) | 23
Cc1sc2cc1C1=C(CCC1)c1cc(sc1C)C(=O)[C@H]1CCCN1C(=O)[C@H]([C@H](O)C(C)C)NC(=O)[C@H](CCCN)NC(=O)[C@H](C(C)C)NC(=O)[C@@H]1CCCN1C(=O)[C@@H](Cc1ccccc1)NC(=O)[C@H](C(C)C)NC(=O)[C@H](CCCN)NC(=O)[C@H](C(C)C)NC2=O | 39 | 25 | 0.4 | 100 (≈ 128 µg/mL) | 1.3 | 2 (≈ 2.57 µg/mL) | 31
CC(C)C[C@@H]1NC(=O)[C@H](CCCN)NC(=O)[C@H](C(C)C)NC(=O)[C@@H]2CCCN2C(=O)[C@@H](Cc2ccccc2)NC(=O)[C@H](CC(C)C)NC(=O)[C@H](CCCN)NC(=O)[C@H](C(C)C)NC(=O)[C@@H]2CCCN2C(=O)[C@@H](Cc2ccccc2)NC1=O (cyclo(V[Orn]L[dF]PV[Orn]L[dF]P)) [listing 1 of 2 here] | 10.5 |  |  |  |  |  | 3.5
CC(C)C[C@@H]1NC(=O)[C@H](CCCN)NC(=O)[C@H](C(C)C)NC(=O)[C@@H]2CCCN2C(=O)[C@@H](Cc2ccccc2)NC(=O)[C@H](CC(C)C)NC(=O)[C@H](CCCN)NC(=O)[C@H](C(C)C)NC(=O)[C@@H]2CCCN2C(=O)[C@@H](Cc2ccccc2)NC1=O (cyclo(V[Orn]L[dF]PV[Orn]L[dF]P)) [listing 2 of 2 here] |  |  |  | 28 (≈ 32 µg/mL) |  | 1.8 (≈ 2.05 µg/mL) | 
